Assay results from ChEMBL document CHEMBL5674890, “Selective inhibition of CBP/p300 HAT by A-485 results in suppression of lipogenesis and hepatic gluconeogenesis” (Cell Death Dis, 2020).
Active and inactive are the calls of the source. The rule behind the calls is not given here.

Tests used:
Mus musculus [1] = test: Inhibition of lipogenesis in C57BL/6 mouse supplemented with normal chow diet assessed as decrease in FAS protein expression at 20 mg/kg/day, ip administered for 1 week measured by western blot analysis; assay type: functional, organism-based; details: time 1.0 weeks
Summary of the method: (§1)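 Eight-week-old male C57BL/6 mice on normal chow were given 20 mg·kg−1·day−1 ip daily for 7 days or vehicle. Epididymal WAT was collected. Lipogenic, adipogenic and fatty-acid-oxidation transcripts were quantified by Trizol extraction and SYBR Green RT-qPCR. FAS, ACC, PPARγ and C/EBPα protein were assessed by western blot. n = 5–9; mean ± SEM.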

Adipocyte = test: Inhibition of lipogenesis in mouse adipocytes isolated stromal vascular cells assessed as decrease in adiponectin mRNA expression measured after 24 hrs by RT-qPCR assay; assay type: functional, cell-based
Summary of the method: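 Stromal vascular cells from inguinal WAT of C57BL/6 mice, grown in DMEM/F12 + 10% FBS at 37 °C, 10% CO2. At confluence, induced 48 h with 5 μg/ml insulin, 1 μM dexamethasone, 0.5 mM isobutylmethylxanthine, then 6 days in 5 μg/ml insulin; fully differentiated day 8. Mature adipocytes exposed to inhibitor 24 h. Total RNA by Trizol, SYBR Green RT-qPCR; protein by western blot.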

Hepatocyte [2] = test: Inhibition of lipogenesis in mouse primary hepatocytes assessed as decrease in ACC protein expression at 3 uM in presence of 100 nM insulin and 5 to 25 mM glucose measured after 18 hrs by western blot analysis; assay type: functional, cell-based
Mus musculus [3] = test: Inhibition of lipogenesis in C57BL/6 mouse supplemented with high-fat diet assessed as decrease in gross size of WAT at 20 mg/kg/day, ip administered for 1 week; assay type: functional, organism-based; details: time 1.0 weeks
Summary of the method: (§2)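 Male C57BL/6 mice were fed high-fat diet for 14 weeks from 5 weeks of age, then injected ip with 20 mg·kg−1·day−1 for 7 days or given vehicle. Epididymal and inguinal WAT were weighed, examined by H&E, and analysed. Transcripts were measured by Trizol/SYBR Green RT-qPCR; proteins by western blot. n = 5–9; mean ± SEM.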

Hepatocyte [4] = test: Inhibition of lipogenesis in mouse primary hepatocytes assessed as decrease in FASN mRNA expression at 3 uM in presence of 100 nM insulin and 5 to 25 mM glucose measured after 18 hrs by RT-qPCR assay; assay type: functional, cell-based
Summary of the method: (§3)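 Primary hepatocytes isolated from C57BL/6 mice by two-step perfusion. Cells incubated 18 h with 3 μM inhibitor, with 0 or 100 nM insulin and 5 or 25 mM glucose. Transcripts quantified by SYBR Green RT-qPCR after Trizol RNA extraction; proteins by western blot of lysates. Mean ± SEM.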

Mus musculus [5] = test: Inhibition of hepatic lipogenesis in C57BL/6 mouse supplemented with normal chow diet assessed as decrease in ChREBP protein expression at 20 mg/kg/day, ip administered for 1 week measured by western blot analysis; assay type: functional, organism-based; details: time 1.0 weeks
Summary of the method: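 Normal-chow male C57BL/6 mice, 8 weeks old, were injected ip at 20 mg·kg−1·day−1 daily for 7 days or given vehicle. Liver tissue was homogenized in lysis buffer, and FAS and ChREBP protein were assessed by western blot. n = 5–9.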

[6] = target: T1, CREB-binding protein/Histone acetyltransferase p300 (Homo sapiens) (UniProt Q09472+Q92793); test: Inhibition of CBP/p300 in mouse primary hepatocytes stimulated with 100 uM 8-Br-cAMP assessed as decrease in FOXO1 protein expression at 3 uM in presence of 10 uM MG132; assay type: cell-based; details: Primary hepatocyte
Summary of the method: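 Primary mouse hepatocytes exposed to 100 μM 8-Br-cAMP, 3 μM compound, 10 μg/ml cycloheximide and 10 μM MG132. FOXO1 protein measured by western blot, band intensity quantified. Three independent experiments.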

Mus musculus [7] = test: Inhibition of hepatic lipogenesis in C57BL/6 mouse supplemented with normal chow diet assessed as decrease in triglyceride level at 20 mg/kg/day, ip administered for 1 week measured by Oil red O staining method; assay type: functional, organism-based; details: time 1.0 weeks
Hepatocyte [8] = test: Inhibition of lipogenesis in mouse primary hepatocytes assessed as increase in FGF21 mRNA expression at 3 uM in presence of 100 nM insulin and 5 to 25 mM glucose measured after 18 hrs by RT-qPCR assay; assay type: functional, cell-based; summary of the method: as §3
Mus musculus [9] = test: Inhibition of lipogenesis in C57BL/6 mouse supplemented with normal chow diet assessed as decrease in PPARgamma mRNA expression at 20 mg/kg/day, ip administered for 1 week measured measured by RT-qPCR assay; assay type: functional, organism-based; details: time 1.0 weeks; summary of the method: as §1
Mus musculus [10] = test: Inhibition of lipogenesis in C57BL/6 mouse supplemented with high-fat diet assessed as decrease in PPARgamma protein expression at 20 mg/kg/day, ip administered for 1 week measured measured by western blot analysis; assay type: functional, organism-based; details: time 1.0 weeks; summary of the method: as §2
Hepatocyte [11] = test: Inhibition of glucogenesis in mouse primary hepatocytes stimulated with 100 uM 8-Br-cAMP assessed as decrease in PEPCK mRNA expression at 3 uM in combination with 2 mM metformin measured by RT-qPCR assay; assay type: functional, cell-based
Summary of the method: (§4)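 Primary mouse hepatocytes given 3 μM compound with 2 mM metformin in the presence of 100 μM 8-Br-cAMP. Gluconeogenic gene mRNA measured by SYBR Green RT-qPCR. Mean ± SEM, three independent experiments.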

Mus musculus [12] = test: Anti-obesity activity in C57BL/6 mouse supplemented with normal chow diet assessed as effect on random blood glucose at 20 mg/kg/day, ip administered for 1 week; assay type: functional, organism-based; details: time 1.0 weeks
Summary of the method: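 8-week-old male C57BL/6 mice on normal chow, ip 20 mg·kg−1·day−1 for 7 days. Blood glucose measured randomly fed or after 6 h or 16 h fasting, as the line states. Mean ± SEM, n = 5–9.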

Hepatocyte [13] = test: Inhibition of lipogenesis in mouse primary hepatocytes assessed as increase in CPT1alpha mRNA expression at 3 uM in presence of 100 nM insulin and 5 to 25 mM glucose measured after 18 hrs by RT-qPCR assay; assay type: functional, cell-based; summary of the method: as §3
Hepatocyte [14] = test: Inhibition of glucogenesis in mouse primary hepatocytes stimulated with 100 uM 8-Br-cAMP assessed as effect on FOXO1 mRNA expression at 3 uM measured after 8 hrs by RT-qPCR assay; assay type: functional, cell-based
Summary of the method: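 Primary mouse hepatocytes treated with 3 μM compound and 100 μM 8-Br-cAMP for 8 h. Trizol RNA, SYBR Green RT-qPCR of the named transcript. Mean ± SEM, three independent experiments.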

Mus musculus [15] = test: Inhibition of lipogenesis in C57BL/6 mouse supplemented with high-fat diet assessed as decrease in weight of epididymal white adipose tissue (eWAT) at 20 mg/kg/day, ip administered for 1 week; assay type: functional, organism-based; details: time 1.0 weeks; summary of the method: as §2
Hepatocyte [16] = test: Inhibition of glucogenesis in mouse primary hepatocytes stimulated with 100 uM 8-Br-cAMP assessed as decrease in G6Pc mRNA expression at 3 uM in combination with 2 mM metformin measured by RT-qPCR assay; assay type: functional, cell-based; summary of the method: as §4
Mus musculus [17] = test: Inhibition of lipogenesis in C57BL/6 mouse supplemented with high-fat diet assessed as decrease in adipocyte size of WAT at 20 mg/kg/day, ip administered for 1 week; assay type: functional, organism-based; details: time 1.0 weeks; summary of the method: as §2
[18] = target: T1, CREB-binding protein/Histone acetyltransferase p300 (Homo sapiens); test: Inhibition of CBP/p300 in mouse primary hepatocytes stimulated with 100 uM 8-Br-cAMP assessed as effect on COP1 protein expression at 3 uM measured after 12 hrs by western blot analysis; assay type: cell-based; details: Primary hepatocyte
Mus musculus [19] = test: Inhibition of lipogenesis in C57BL/6 mouse supplemented with high-fat diet assessed as decrease in ACC mRNA expression at 20 mg/kg/day, ip administered for 1 week measured by RT-qPCR assay; assay type: functional, organism-based; details: time 1.0 weeks; summary of the method: as §2

T1 sequence (Q09472 whole entry, looked up): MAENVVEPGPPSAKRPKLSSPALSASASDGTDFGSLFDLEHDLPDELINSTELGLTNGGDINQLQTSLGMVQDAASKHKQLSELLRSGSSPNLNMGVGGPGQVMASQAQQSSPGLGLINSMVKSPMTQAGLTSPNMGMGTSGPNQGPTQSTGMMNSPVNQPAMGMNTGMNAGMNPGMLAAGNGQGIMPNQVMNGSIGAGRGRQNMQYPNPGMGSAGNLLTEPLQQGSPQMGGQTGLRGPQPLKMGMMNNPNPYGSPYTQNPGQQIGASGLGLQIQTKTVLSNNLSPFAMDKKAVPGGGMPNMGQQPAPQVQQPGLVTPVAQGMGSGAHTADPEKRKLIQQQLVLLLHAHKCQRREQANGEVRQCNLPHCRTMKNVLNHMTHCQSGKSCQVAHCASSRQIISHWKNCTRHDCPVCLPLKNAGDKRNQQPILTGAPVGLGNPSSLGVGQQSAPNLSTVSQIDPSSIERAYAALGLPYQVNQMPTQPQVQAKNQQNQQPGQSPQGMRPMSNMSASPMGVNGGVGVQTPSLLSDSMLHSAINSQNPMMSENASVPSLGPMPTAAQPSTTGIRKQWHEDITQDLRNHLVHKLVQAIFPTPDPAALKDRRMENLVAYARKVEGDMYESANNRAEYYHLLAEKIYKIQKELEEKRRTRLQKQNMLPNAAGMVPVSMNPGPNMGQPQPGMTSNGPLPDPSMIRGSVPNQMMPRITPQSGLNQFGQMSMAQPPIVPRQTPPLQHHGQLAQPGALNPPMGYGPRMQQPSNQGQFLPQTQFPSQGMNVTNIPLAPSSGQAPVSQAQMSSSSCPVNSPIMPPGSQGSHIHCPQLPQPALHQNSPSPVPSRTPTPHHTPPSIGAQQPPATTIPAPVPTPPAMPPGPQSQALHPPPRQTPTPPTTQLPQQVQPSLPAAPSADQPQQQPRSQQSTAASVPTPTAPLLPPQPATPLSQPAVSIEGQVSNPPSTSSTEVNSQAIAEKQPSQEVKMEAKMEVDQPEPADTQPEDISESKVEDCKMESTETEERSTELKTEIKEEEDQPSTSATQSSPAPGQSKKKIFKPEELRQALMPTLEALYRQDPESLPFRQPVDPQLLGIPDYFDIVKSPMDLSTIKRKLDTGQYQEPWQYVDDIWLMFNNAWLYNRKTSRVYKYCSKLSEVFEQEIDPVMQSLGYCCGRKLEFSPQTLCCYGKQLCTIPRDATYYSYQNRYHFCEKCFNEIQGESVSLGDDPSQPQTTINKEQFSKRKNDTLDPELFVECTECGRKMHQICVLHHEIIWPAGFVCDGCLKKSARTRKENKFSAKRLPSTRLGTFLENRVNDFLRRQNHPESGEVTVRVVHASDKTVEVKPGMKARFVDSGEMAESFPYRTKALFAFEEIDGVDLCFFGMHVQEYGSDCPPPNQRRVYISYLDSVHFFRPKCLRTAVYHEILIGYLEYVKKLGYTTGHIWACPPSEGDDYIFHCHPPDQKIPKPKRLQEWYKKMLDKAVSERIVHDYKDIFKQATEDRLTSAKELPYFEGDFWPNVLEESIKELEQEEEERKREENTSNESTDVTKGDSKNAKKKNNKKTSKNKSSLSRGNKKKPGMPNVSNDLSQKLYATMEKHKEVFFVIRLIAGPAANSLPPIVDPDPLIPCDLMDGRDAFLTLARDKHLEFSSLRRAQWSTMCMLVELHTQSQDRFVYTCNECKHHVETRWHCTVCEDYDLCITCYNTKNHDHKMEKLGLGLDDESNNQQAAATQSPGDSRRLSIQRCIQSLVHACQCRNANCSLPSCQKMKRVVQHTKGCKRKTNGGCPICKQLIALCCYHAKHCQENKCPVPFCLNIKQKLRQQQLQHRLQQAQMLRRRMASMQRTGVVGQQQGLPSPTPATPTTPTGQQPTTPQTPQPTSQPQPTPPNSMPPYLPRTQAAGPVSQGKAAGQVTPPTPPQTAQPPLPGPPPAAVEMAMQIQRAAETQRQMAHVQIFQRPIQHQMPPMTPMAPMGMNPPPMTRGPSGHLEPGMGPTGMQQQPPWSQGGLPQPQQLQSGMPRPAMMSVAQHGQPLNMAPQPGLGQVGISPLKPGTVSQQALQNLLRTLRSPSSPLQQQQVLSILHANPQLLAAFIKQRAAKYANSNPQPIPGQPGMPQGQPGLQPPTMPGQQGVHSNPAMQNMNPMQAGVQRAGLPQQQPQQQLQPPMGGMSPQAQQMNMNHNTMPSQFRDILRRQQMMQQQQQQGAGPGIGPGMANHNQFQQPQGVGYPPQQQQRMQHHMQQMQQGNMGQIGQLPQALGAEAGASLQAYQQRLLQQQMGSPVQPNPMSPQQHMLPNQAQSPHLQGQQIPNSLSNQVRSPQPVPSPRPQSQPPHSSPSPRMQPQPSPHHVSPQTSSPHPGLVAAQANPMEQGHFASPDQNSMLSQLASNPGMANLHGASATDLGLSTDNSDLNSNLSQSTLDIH
T1 sequence (Q92793 whole entry, looked up): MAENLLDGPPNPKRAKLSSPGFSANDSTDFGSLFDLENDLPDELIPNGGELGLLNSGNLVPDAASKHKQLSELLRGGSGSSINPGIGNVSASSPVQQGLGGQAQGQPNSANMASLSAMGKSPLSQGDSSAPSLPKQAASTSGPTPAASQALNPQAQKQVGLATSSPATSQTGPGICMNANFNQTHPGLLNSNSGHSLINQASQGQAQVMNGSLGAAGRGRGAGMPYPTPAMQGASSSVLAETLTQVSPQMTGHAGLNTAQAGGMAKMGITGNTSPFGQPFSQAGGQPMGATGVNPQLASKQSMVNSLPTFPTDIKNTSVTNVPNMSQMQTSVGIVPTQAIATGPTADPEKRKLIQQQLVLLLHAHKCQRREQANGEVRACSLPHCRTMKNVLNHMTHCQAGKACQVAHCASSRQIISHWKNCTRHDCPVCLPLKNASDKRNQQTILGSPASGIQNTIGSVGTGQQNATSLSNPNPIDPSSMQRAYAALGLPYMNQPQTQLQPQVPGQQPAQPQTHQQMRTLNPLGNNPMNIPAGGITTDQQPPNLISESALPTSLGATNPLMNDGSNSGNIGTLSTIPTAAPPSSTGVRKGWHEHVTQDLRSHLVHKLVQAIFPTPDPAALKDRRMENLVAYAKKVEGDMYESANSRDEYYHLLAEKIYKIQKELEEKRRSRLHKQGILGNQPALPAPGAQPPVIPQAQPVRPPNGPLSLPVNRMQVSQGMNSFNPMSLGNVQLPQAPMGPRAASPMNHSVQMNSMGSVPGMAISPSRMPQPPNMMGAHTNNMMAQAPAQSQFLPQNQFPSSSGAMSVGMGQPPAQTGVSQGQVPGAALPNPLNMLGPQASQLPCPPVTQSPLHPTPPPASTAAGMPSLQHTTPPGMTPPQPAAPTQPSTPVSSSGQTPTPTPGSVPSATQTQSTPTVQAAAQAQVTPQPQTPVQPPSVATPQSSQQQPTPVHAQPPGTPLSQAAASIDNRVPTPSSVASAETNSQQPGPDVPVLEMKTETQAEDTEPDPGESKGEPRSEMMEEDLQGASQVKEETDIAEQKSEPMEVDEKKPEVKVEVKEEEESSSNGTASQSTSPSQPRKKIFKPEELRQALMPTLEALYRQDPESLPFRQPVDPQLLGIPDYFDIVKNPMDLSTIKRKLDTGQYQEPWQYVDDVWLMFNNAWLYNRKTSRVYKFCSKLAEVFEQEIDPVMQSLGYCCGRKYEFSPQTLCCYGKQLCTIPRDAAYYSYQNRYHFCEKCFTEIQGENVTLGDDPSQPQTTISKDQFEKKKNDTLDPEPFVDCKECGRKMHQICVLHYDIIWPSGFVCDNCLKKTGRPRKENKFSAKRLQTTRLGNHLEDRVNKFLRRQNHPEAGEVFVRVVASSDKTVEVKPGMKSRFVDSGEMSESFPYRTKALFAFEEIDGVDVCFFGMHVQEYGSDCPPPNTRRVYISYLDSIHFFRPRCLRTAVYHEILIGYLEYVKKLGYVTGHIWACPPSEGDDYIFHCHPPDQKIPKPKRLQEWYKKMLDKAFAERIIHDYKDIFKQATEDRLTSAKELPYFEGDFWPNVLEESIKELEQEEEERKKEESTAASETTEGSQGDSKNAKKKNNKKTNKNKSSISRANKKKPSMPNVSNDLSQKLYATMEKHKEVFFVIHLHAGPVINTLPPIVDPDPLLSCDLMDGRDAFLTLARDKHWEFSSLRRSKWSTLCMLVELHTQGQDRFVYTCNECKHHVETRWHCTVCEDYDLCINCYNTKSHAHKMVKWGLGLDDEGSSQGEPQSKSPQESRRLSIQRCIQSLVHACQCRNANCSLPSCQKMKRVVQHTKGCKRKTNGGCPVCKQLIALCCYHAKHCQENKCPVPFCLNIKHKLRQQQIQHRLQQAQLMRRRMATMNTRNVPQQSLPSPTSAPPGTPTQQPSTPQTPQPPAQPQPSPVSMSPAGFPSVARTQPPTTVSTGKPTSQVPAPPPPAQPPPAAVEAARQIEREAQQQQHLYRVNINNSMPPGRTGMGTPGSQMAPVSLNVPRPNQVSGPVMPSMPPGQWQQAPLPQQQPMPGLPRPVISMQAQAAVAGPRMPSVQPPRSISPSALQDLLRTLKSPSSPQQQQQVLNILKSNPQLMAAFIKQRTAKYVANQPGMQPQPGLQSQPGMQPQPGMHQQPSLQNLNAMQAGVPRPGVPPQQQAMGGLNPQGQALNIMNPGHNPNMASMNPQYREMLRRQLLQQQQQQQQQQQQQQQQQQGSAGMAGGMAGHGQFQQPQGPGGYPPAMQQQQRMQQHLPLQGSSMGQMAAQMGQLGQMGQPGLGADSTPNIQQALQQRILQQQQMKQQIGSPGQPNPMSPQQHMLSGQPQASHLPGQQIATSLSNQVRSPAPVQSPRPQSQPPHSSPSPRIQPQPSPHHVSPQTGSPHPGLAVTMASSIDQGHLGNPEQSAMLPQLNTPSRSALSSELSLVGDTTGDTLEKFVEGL

inhibition [6]: Active
inhibition [18]: inactive
SMILES: CNC(=O)Nc1ccc2c(c1)CCS21OC(=O)N(CC(=O)N(Cc2ccc(F)cc2)[C@@H](C)C(F)(F)F)C1=O (stereo not given in full)
inhibition (Mus musculus [1]): Active
inhibition (Adipocyte): Active
inhibition (Hepatocyte [2]): Active
inhibition (Mus musculus [3]): Active
inhibition (Hepatocyte [4]): Active
inhibition (Mus musculus [5]): Active
inhibition (Mus musculus [7]): Active
inhibition (Hepatocyte [8]): Active
inhibition (Mus musculus [9]): Active
inhibition (Mus musculus [10]): Active
inhibition (Hepatocyte [11]): Active
Activity (Mus musculus [12]): inactive
inhibition (Hepatocyte [13]): Active
inhibition (Hepatocyte [14]): inactive
inhibition (Mus musculus [15]): Active
inhibition (Hepatocyte [16]): Active
inhibition (Mus musculus [17]): Active
inhibition (Mus musculus [19]): Active
